Test results from ChEMBL document CHEMBL1128183, “Hypoxia-selective agents derived from 2-quinoxalinecarbonitrile 1,4-di-N-oxides. 2” (1995).

Tests used:
V79 = experiment: Concentration giving 1% of control V79 cells survival in hypoxia; format: functional, Cricetulus griseus
Procedure, shortened: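 V79 Chinese hamster lung fibroblasts, trypsinized from exponential monolayers into suspension (2 × 10^4 cells/mL, EMEM + 10% FBS + 10 mM HEPES), gassed with nitrogen 30 min before and throughout 2 h drug exposure; duplicate flasks per dose. Cells replated, colonies (>64 cells) counted after 7 days at 37 °C; dose-response curve gives micromolar dose for 1% of control survival.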

[1] = Hypoxia cytotoxicity ratio (HCR), calculated by dividing the dose in air by the dose in hypoxia giving 1% control cell survival.; format: functional
Procedure, shortened: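 Suspension cultures of V79 cells gassed continuously with pure air or nitrogen (30 min pre-gassing, then 2 h exposure), two flasks per dose, DMSO and nitracrine 0.06 μM controls. Clonogenic survival from plating efficiency relative to control after 7-day colony growth; ratio = air dose over hypoxic dose each giving 1% control survival, from dose-response curves.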

SMILES | Potency (V79) [µM] | HCR [1]
N#Cc1c(N)[n+]([O-])c2ccc(Cl)cc2[n+]1[O-] | 9 | 150
N#Cc1c(NCCCN2CCOCC2)[n+]([O-])c2cc(Cl)ccc2[n+]1[O-] | 0.8 | >125
CCN(CC)CCNc1c(C#N)[n+]([O-])c2ccccc2[n+]1[O-] | 0.9 | 120
COc1ccc2c(c1)[n+]([O-])c(C#N)c(NCCCN(C)C)[n+]2[O-] | 2 | 200
CN(CCCNc1c(C#N)[n+]([O-])c2cc(Cl)ccc2[n+]1[O-])CCCNc1c(C#N)[n+]([O-])c2cc(Cl)ccc2[n+]1[O-] | 0.7 | 10
N#Cc1c(NCCCn2ccnc2)[n+]([O-])c2ccc(Cl)cc2[n+]1[O-] | 2 | >50
N#Cc1c[n+]([O-])c2ccccc2[n+]1[O-] | 5 | >100
Cc1ccc2c(c1)[n+]([O-])c(C#N)c(NCCCN(C)C)[n+]2[O-] | 1 | 300
CN(C)CCCNc1c(C#N)[n+]([O-])c2cc(F)ccc2[n+]1[O-] | 0.6 | 170
CN(C)CCCNc1c(C#N)[n+]([O-])c2cc(Cl)ccc2[n+]1[O-] | 0.4 | 250
N#Cc1c[n+]([O-])c2ccc(Cl)cc2[n+]1[O-] | 3 | 30
Cc1c(C#N)[n+]([O-])c2ccccc2[n+]1[O-] | 10 | 15
N#Cc1c[n+]([O-])c2ccc(F)cc2[n+]1[O-] | 2 | >50
N#Cc1c(N)[n+]([O-])c2ccc(-c3ccc([N+](=O)[O-])cc3)cc2[n+]1[O-] | 4 | 15
N#Cc1c[n+]([O-])c2cc(F)c(F)cc2[n+]1[O-] | 0.3 | 5
CN(C)CCCNc1c(C#N)[n+]([O-])c2ccccc2[n+]1[O-] | 1 | 300
COc1cc2c(cc1Cl)[n+]([O-])cc(C#N)[n+]2[O-] | 0.4 | >50
COc1ccc2c(c1)[n+]([O-])c(C#N)c[n+]2[O-] | 5 | >200
CCN(CC)CCNc1c(C#N)[n+]([O-])c2cc(Cl)ccc2[n+]1[O-] | 0.5 | 40
CN(C)CCNc1c(C#N)[n+]([O-])c2cc(Cl)ccc2[n+]1[O-] | 0.3 | 100

SMILES | Potency (V79) [µM] | HCR [1]
CCN(CC)CCNc1c(C#N)[n+]([O-])c2cc(C)ccc2[n+]1[O-] | 3 | 100
N#Cc1c[n+]([O-])c2ccc(-c3ccc([N+](=O)[O-])cc3)cc2[n+]1[O-] | 0.2 | 200
N#Cc1c[n+]([O-])c2ccc(C(F)(F)F)cc2[n+]1[O-] | 6 | 80
Cc1cc2c(cc1C)[n+]([O-])c(C#N)c[n+]2[O-] | 14 | >7
N#Cc1c(NCCCN2CCOCC2)[n+]([O-])c2ccc(Cl)cc2[n+]1[O-] | 2 | 300
N#Cc1c(NCCO)[n+]([O-])c2ccc(Cl)cc2[n+]1[O-] | 4 | 75
N#Cc1c(N)[n+]([O-])c2cc(F)c(F)cc2[n+]1[O-] | 1 | <10
N#Cc1c(N)[n+]([O-])c2ccccc2[n+]1[O-] | 30 | 80
N#Cc1c(N)[n+]([O-])c2ccc(C(F)(F)F)cc2[n+]1[O-] | 7 | 75
CN(C)CCCNc1c(C#N)[n+]([O-])c2cc(C(F)(F)F)ccc2[n+]1[O-] | 0.3 | 340
N#Cc1c(N)[n+]([O-])c2ccc(F)cc2[n+]1[O-] | 15 | 100
COc1ccc2c(c1)[n+]([O-])c(C#N)c(N)[n+]2[O-] | 30 | >10
CCN(CC)CCNc1c(C#N)[n+]([O-])c2cc(OC)ccc2[n+]1[O-] | 1 | 100
N#Cc1c[n+]([O-])c2cc(Cl)c(Cl)cc2[n+]1[O-] | 0.7 | 10
COc1cc2c(cc1Cl)[n+]([O-])c(N)c(C#N)[n+]2[O-] | 10 | <10
CCN(CC)CCNc1c(C#N)[n+]([O-])c2cc(F)ccc2[n+]1[O-] | 0.4 | 75
CCN(CC)CCNc1c(C#N)[n+]([O-])c2cc(C(F)(F)F)ccc2[n+]1[O-] | 0.6 | 50
Cc1ccc2c(c1)[n+]([O-])c(C#N)c[n+]2[O-] | 6 | 200
N#Cc1c(N)[n+]([O-])c2cc(Cl)c(Cl)cc2[n+]1[O-] | 1 | 80
Nc1n[n+]([O-])c2ccccc2[n+]1[O-] [TIRAPAZAMINE] | 30 | 75
